Experimental data from ChEMBL document CHEMBL1949672 (J Med Chem, 2012).

How the values were obtained:
Adenosine receptor A2a [1] = molecular target: T1, Adenosine receptor A2a (Homo sapiens, UniProt P29274); assay: Agonist activity at human A2A adenosine receptor expressed in CHO cells assessed as stimulation of forskolin-induced cAMP production at 10 uM preincubated for 45 mins prior forskolin treatment measured after 15 mins by liquid scintillation spectrometry relative to 2-[p-(2-carboxyethyl)phenylethylamino]-5'-N-ethylcarboxamido-adenosine; assay type: functional, cell-based
T1 sequence (P29274 whole entry): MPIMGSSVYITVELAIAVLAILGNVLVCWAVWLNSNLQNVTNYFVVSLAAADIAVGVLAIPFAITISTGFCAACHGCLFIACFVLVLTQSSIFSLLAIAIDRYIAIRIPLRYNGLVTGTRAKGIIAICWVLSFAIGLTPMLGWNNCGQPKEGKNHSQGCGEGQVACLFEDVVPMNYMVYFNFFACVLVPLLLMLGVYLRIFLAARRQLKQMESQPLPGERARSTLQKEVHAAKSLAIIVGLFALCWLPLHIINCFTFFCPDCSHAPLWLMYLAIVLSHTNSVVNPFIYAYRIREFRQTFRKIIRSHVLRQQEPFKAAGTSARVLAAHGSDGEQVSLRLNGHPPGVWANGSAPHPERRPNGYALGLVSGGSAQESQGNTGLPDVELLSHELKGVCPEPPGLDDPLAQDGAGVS
Summary of the method: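 CHO cells expressing human A2A AR; test compound at a single concentration of 10 µM; cyclic AMP production measured and expressed as mean percentage of the response to the full agonist CGS21680 (10 µM).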

Adenosine receptor A3 = molecular target: T2, Adenosine receptor A3 (Homo sapiens, UniProt P0DMS8); assay: Displacement of [125I]N6-(4-amino-3-iodobenzyl)adenosine-5'-N-methyluronamide from human A3 adenosine receptor expressed in CHO cell membranes after 60 mins
T2 sequence (P0DMS8 whole entry): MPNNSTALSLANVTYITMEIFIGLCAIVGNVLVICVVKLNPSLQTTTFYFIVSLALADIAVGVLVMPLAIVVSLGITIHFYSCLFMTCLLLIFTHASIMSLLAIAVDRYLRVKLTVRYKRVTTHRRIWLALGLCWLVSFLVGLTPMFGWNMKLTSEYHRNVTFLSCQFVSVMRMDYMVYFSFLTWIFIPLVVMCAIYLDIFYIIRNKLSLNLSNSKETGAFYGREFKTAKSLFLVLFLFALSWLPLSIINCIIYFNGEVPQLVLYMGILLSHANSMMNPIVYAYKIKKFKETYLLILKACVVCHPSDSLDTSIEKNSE

Adenosine receptor A1 = molecular target: T3, Adenosine receptor A1 (Homo sapiens, UniProt P30542); assay: Displacement of [3H]N6-phenylisopropyladenosine from human A1 adenosine receptor expressed in CHO cell membranes after 60 mins
T3 sequence (P30542 whole entry): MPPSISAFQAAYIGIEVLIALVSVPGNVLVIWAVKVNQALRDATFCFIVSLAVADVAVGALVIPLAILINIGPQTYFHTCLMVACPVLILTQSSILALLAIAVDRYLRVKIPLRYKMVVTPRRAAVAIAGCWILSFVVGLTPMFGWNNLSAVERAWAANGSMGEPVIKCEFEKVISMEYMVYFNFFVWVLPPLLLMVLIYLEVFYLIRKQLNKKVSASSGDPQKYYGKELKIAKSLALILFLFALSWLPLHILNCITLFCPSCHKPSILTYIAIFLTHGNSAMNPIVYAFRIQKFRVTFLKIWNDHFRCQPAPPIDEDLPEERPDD
Summary of the method: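 Membranes (40 µg/tube) from CHO cells stably expressing human A1 AR were incubated with 1 nM [3H]R-PIA in 50 mM Tris·HCl pH 7.4 with 10 mM MgCl2, at 25°C for 60 min. Nonspecific binding was defined with 10 µM CPA.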

Adenosine receptor A2a [2] = molecular target: T1, Adenosine receptor A2a; assay: Displacement of [3H]2-[p-(2-carboxyethyl)phenylethylamino]-5'-N-ethylcarboxamido-adenosine from human A2A adenosine receptor expressed in HEK293 cell membranes after 60 mins
Adenosine receptor A2a [3] = molecular target: T1, Adenosine receptor A2a; assay: Binding affinity to A2A adenosine receptor
[4] = Displacement of [1251]PAPAAPEC from A2A adenosine receptor expressed in bovine striatal membranes after 1 hr by gamma counting; assay type: cell membranes, Bos taurus, Striatum, Membrane

Ki (Adenosine receptor A2a [3]) [nM] | SMILES | Emax (Adenosine receptor A2a [1]) [%] | Ki (Adenosine receptor A3) [nM] | Ki (Adenosine receptor A1) [nM] | Ki (Adenosine receptor A2a [2]) [nM] | Ki [4] [nM]
– | CCNC(=O)[C@H]1O[C@@H](n2cnc3c(N)nc(NCCc4ccc(CCC(=O)N[C@@H](CCCNC(=N)N)C(=O)O)cc4)nc32)[C@H](O)[C@@H]1O | 94.5 | – | – | – | –
– | CCNC(=O)[C@H]1O[C@@H](n2cnc3c(N)nc(NCCc4ccc(CCC(=O)N[C@@H](Cc5cnc[nH]5)C(=O)O)cc4)nc32)[C@H](O)[C@@H]1O | – | 830 | 1000 | 110 | –
– | CCNC(=O)[C@H]1O[C@@H](n2cnc3c(N)nc(NCCc4ccc(CCC(=O)N[C@H](CCCNC(=N)N)C(=O)O)cc4)nc32)[C@H](O)[C@@H]1O | 94.7 | – | – | – | –
– | CCNC(=O)[C@H]1O[C@@H](n2cnc3c(N)nc(NCCc4ccc(CCC(=O)N[C@H](CCCN=C(N)N)C(=O)O)cc4)nc32)[C@H](O)[C@@H]1O | – | 220 | 990 | 50 | –
– | CCNC(=O)[C@H]1O[C@@H](n2cnc3c(N)nc(NCCc4ccc(CCC(=O)N[C@H](Cc5c[nH]cn5)C(=O)O)cc4)nc32)[C@H](O)[C@@H]1O | 106 | 320 | 350 | 40 | –
– | CCNC(=O)[C@H]1O[C@@H](n2cnc3c(N)nc(NCCc4ccc(CCC(=O)N[C@H](CC(=O)O)C(=O)O)cc4)nc32)[C@H](O)[C@@H]1O | 94.3 | 790 | 1180 | 110 | –
– | CCNC(=O)[C@H]1O[C@@H](n2cnc3c(N)nc(NCCc4ccc(CCC(=O)N[C@H](Cc5ccccc5)C(=O)OC)cc4)nc32)[C@H](O)[C@@H]1O | 92.6 | – | 1230 | 84.3 | –
– | CCNC(=O)[C@H]1O[C@@H](n2cnc3c(N)nc(NCCc4ccc(CCC(=O)N[C@H](Cc5ccccc5)C(=O)O)cc4)nc32)[C@H](O)[C@@H]1O | 93.4 | 140 | 550 | 34 | –
– | CCNC(=O)[C@H]1O[C@@H](n2cnc3c(N)nc(NCCc4ccc(CCC(=O)N[C@@H](Cc5c[nH]c6ccccc56)C(=O)OC)cc4)nc32)[C@H](O)[C@@H]1O | 104 | 140 | 1670 | 87.2 | –
– | CCNC(=O)[C@H]1O[C@@H](n2cnc3c(N)nc(NCCc4ccc(CCC(=O)N[C@@H](Cc5c[nH]cn5)C(=O)O)cc4)nc32)[C@H](O)[C@@H]1O | 105 | – | – | – | –
– | CCNC(=O)[C@H]1O[C@@H](n2cnc3c(N)nc(NCCc4ccc(CCC(=O)N[C@@H](Cc5ccccc5)C(=O)OC)cc4)nc32)[C@H](O)[C@@H]1O | 111 | – | 1080 | 160 | –
– | CCNC(=O)[C@H]1O[C@@H](n2cnc3c(N)nc(NCCc4ccc(CCC(=O)N[C@@H](CCCN=C(N)N)C(=O)O)cc4)nc32)[C@H](O)[C@@H]1O | – | 620 | 1110 | 100 | –
20.1 | O=C(NCCN1CCCCC1)c1nc(NCC(c2ccccc2)c2ccccc2)c2ncn([C@@H]3O[C@H](CO)[C@@H](O)[C@H]3O)c2n1 | – | – | – | – | –
168 | COc1cc(OC)cc([C@@H](CNc2ncnc3c2ncn3[C@@H]2O[C@H](CO)[C@@H](O)[C@H]2O)c2ccccc2C)c1 | – | – | – | – | –
– | CCNC(=O)[C@H]1O[C@@H](n2cnc3c(N)nc(NCCc4ccc(CCC(=O)N[C@@H](Cc5ccccc5)C(=O)O)cc4)nc32)[C@H](O)[C@@H]1O | 103 | 260 | 640 | 63.7 | –
– | CCNC(=O)[C@H]1O[C@@H](n2cnc3c(N)nc(NCCc4ccc(CCC(=O)N[C@H](Cc5c[nH]c6ccccc56)C(=O)OC)cc4)nc32)[C@H](O)[C@@H]1O | 119 | 250 | 1610 | 130 | –
56 | CCNC(=O)[C@H]1C[C@@H](n2cnc3c(N[C@H](CC)Cc4sccc4Cl)ccnc32)[C@H](O)[C@@H]1O | – | – | – | – | –
– | CCNC(=O)[C@H]1O[C@@H](n2cnc3c(N)nc(NCCc4ccc(CCC(=O)N[C@H](Cc5c[nH]c6ccccc56)C(=O)O)cc4)nc32)[C@H](O)[C@@H]1O | 113 | 520 | 2160 | 130 | –
– | CCNC(=O)[C@H]1O[C@@H](n2cnc3c(N)nc(NCCc4ccc(CCC(=O)NCCNC(=S)Nc5ccc(N=C=S)cc5)cc4)nc32)[C@H](O)[C@@H]1O | – | – | – | – | 7.1
– | CCNC(=O)[C@H]1O[C@@H](n2cnc3c(N)nc(NCCc4ccc(CCC(=O)N[C@@H](Cc5c[nH]c6ccccc56)C(=O)O)cc4)nc32)[C@H](O)[C@@H]1O | 95.8 | 200 | 1060 | 71.7 | –
– | CCNC(=O)[C@H]1O[C@@H](n2cnc3c(N)nc(NCCc4ccc(CCC(=O)N[C@@H](CC(=O)O)C(=O)O)cc4)nc32)[C@H](O)[C@@H]1O | 94.8 | 1460 | 1900 | 180 | –
